Test results taken from ChEMBL document CHEMBL1914368, “Imidazo[1,5-a]quinoxalines as irreversible BTK inhibitors for the treatment of rheumatoid arthritis” (Bioorg Med Chem Lett, 2011).
Activity calls are given as the source filed them. The calls are words filed in the database; no cut-off is given here.

Experiments:
[1] = target: Angiopoietin-1 receptor (Homo sapiens) (UniProt Q02763); test: Inhibition of TEK relative to control; conditions: concentration not given here
[2] = Tmax in mouse at 10 mg/kg, po; type: ADME, organism-based; parameters: dose 10 mg/kg, route oral; conditions: in vivo
Summary of the method: (§1)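 Mouse pharmacokinetics from single dosing at 2 mg/kg iv and 10 mg/kg po. The study derived AUC, T1/2, clearance, Vss, Tmax, Cmax and oral bioavailability (%F) from the paired iv and po arms.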

[3] = target: Receptor tyrosine-protein kinase erbB-2 (Homo sapiens) (UniProt P04626); test: Inhibition of HER2 relative to control; conditions: concentration not given here
[4] = target: Hepatocyte growth factor receptor (Homo sapiens) (UniProt P08581); test: Inhibition of MET relative to control; conditions: concentration not given here
[5] = target: Serine/threonine-protein kinase TBK1 (Homo sapiens) (UniProt Q9UHD2); test: Inhibition of TBK1 relative to control; conditions: concentration not given here
[6] = target: Tyrosine-protein kinase Blk (Homo sapiens, UniProt P51451); test: Inhibition of BLK relative to control
[7] = target: Tyrosine-protein kinase ITK/TSK (Homo sapiens) (UniProt Q08881); test: Inhibition of ITK relative to control; conditions: concentration not given here
[8] = AUC (0 to infinity) in mouse at 10 mg/kg, po; type: ADME, organism-based; parameters: time infinity, dose 10 mg/kg, route oral; conditions: plasma
[9] = target: Platelet-derived growth factor receptor beta (Homo sapiens) (UniProt P09619); test: Inhibition of PDGFRbeta relative to control; conditions: concentration not given here
[10] = target: Mitogen-activated protein kinase 14 (Homo sapiens) (UniProt Q16539); test: Inhibition of MAPK14 relative to control; conditions: concentration not given here
[11] = target: High affinity nerve growth factor receptor (Homo sapiens) (UniProt P04629); test: Inhibition of NTRK1 relative to control; conditions: concentration not given here
[12] = Oral bioavailability in mouse at 10 mg/kg; type: ADME, organism-based; conditions: in vivo; summary of the method: as §1
[13] = target: Glycogen synthase kinase-3 beta (Homo sapiens) (UniProt P49841); test: Inhibition of GSK3B relative to control; conditions: concentration not given here
[14] = target: Vascular endothelial growth factor receptor 3 (Homo sapiens) (UniProt P35916); test: Inhibition of FLT4 relative to control; conditions: concentration not given here
[15] = target: Serine/threonine-protein kinase Chk1 (Homo sapiens) (UniProt O14757); test: Inhibition of CHEK1 relative to control; conditions: concentration not given here
[16] = target: Mitogen-activated protein kinase 10 (Homo sapiens) (UniProt P53779); test: Inhibition of JNK3 relative to control; conditions: concentration not given here
Mus musculus [17] = test: Antiarthritic activity in C57BL/6 mouse assessed as inhibition of T-independent type 2 antigen-induced NP-specific IgM antibody titer production administered qd for 7 days by ELISA; type: functional, organism-based; conditions: C57BL6
Summary of the method: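 Female C57BL/6 mice, 8–10 weeks old, immunized ip with NP(109)-Ficoll (TI-2 antigen). Compound or vehicle given po daily for 7 days, starting 1 day before immunization. Serum was collected 6 days after immunization, and NP-specific IgM and IgG3 titers were measured by ELISA.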

[18] = target: Ephrin type-A receptor 8 (Homo sapiens) (UniProt P29322); test: (§2) Inhibition of EPHA8 relative to control; conditions: concentration not given here
Ephrin type-A receptor 8 = Ephrin type-A receptor 8 (Homo sapiens, UniProt P29322); test: as §2
[19] = target: Tyrosine-protein kinase Mer (Homo sapiens) (UniProt Q12866); test: Inhibition of MERTK relative to control; conditions: concentration not given here
[20] = target: Receptor-type tyrosine-protein kinase FLT3 (Homo sapiens) (UniProt P36888); test: Inhibition of FLT3 relative to control; conditions: concentration not given here
[21] = target: Tyrosine-protein kinase ABL2 (Homo sapiens) (UniProt P42684); test: Inhibition of ABL2 relative to control; conditions: concentration not given here
[22] = target: Phosphatidylinositol 4-phosphate 3-kinase C2 domain-containing subunit beta (Homo sapiens) (UniProt O00750); test: Inhibition of PI3K-C2 beta relative to control; conditions: concentration not given here
[23] = target: Tyrosine-protein kinase HCK (Homo sapiens) (UniProt P08631); test: Inhibition of HCK relative to control; conditions: concentration not given here
[24] = target: T1, Aryl hydrocarbon receptor (Mus musculus, UniProt P30561); test: Agonist activity at Ah receptor in genetically engineered mouse cells expressing firefly luciferase gene by CALUX transactivational assay; type: functional
T1 sequence (P30561 whole entry): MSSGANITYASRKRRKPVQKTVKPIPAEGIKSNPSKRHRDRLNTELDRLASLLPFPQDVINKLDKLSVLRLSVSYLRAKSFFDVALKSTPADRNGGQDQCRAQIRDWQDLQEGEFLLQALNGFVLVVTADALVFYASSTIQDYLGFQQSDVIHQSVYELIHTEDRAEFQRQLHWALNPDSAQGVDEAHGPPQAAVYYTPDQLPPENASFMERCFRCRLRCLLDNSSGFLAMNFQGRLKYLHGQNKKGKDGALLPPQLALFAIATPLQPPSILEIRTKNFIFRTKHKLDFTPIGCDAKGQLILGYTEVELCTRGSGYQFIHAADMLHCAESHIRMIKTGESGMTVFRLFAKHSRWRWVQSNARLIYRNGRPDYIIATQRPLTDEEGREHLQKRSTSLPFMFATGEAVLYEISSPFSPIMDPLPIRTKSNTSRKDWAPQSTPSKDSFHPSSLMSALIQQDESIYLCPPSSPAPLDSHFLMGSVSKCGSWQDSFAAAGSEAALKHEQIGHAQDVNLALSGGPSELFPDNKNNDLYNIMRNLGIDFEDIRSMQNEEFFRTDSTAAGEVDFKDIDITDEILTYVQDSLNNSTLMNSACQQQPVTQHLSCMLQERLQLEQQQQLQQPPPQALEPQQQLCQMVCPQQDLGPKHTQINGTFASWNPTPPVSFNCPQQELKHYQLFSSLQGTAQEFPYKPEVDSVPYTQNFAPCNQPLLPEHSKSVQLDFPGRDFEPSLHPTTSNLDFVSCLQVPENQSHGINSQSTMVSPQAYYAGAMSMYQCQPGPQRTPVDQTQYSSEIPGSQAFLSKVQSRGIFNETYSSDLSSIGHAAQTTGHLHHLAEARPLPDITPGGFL

Mus musculus [25] = test: Antiarthritic activity in DBA/1 JBomTac mouse collagen-induced arthritis model assessed as inhibition of disease progression at 10 mg/kg, po qd measured on day 7 to 22; type: functional, organism-based; parameters: dose 10 mg/kg
Summary of the method: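 Semi-therapeutic collagen-induced arthritis model. Blinded paw scoring used a 0–4 scale, reported as mean and SEM. Comparison to vehicle used Student's t-test, P <0.05.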

[26] = target: Vascular endothelial growth factor receptor 1 (Homo sapiens) (UniProt P17948); test: Inhibition of FLT1 relative to control; conditions: concentration not given here
[27] = target: Tyrosine-protein kinase Lyn (Homo sapiens, UniProt P07948); test: Inhibition of LYN-A expressed in Sf9 cells after 60 mins by TR-FRET Assay
[28] = target: Serine/threonine-protein kinase B-raf (Homo sapiens) (UniProt P15056); test: Inhibition of B-Raf relative to control; conditions: concentration not given here
[29] = target: Serine/threonine-protein kinase Nek2 (Homo sapiens) (UniProt P51955); test: Inhibition of NEK2 relative to control; conditions: concentration not given here

Sequence of Platelet-derived growth factor receptor beta (Homo sapiens) (P09619 whole entry): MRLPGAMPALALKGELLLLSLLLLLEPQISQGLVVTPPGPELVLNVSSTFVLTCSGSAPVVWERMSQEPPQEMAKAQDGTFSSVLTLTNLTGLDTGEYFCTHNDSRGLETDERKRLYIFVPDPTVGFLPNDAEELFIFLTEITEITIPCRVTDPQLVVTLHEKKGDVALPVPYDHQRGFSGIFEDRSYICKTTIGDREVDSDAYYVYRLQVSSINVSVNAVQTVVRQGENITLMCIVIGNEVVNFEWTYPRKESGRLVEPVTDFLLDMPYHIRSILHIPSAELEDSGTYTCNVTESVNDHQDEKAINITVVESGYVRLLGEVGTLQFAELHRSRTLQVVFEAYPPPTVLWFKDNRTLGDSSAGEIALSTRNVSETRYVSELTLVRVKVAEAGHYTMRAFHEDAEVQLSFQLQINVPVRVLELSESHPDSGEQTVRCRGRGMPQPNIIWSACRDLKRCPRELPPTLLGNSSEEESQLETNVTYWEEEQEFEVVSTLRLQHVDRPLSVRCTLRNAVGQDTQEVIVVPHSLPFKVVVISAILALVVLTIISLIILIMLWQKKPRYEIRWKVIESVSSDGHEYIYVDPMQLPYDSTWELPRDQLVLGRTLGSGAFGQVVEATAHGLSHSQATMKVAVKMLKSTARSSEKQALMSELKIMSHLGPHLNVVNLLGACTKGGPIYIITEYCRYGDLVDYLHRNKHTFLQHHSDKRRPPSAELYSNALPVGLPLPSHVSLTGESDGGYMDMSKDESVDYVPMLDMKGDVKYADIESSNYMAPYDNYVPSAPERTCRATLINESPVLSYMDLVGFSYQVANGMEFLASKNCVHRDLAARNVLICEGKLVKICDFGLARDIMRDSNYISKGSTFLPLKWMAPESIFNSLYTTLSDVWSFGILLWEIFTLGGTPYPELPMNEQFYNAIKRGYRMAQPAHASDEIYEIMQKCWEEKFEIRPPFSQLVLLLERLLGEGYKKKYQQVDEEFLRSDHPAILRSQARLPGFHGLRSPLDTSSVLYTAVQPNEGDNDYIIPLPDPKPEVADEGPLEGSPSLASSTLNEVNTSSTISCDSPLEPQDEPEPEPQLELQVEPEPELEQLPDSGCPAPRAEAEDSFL
Sequence of Mitogen-activated protein kinase 10 (Homo sapiens) (P53779 whole entry): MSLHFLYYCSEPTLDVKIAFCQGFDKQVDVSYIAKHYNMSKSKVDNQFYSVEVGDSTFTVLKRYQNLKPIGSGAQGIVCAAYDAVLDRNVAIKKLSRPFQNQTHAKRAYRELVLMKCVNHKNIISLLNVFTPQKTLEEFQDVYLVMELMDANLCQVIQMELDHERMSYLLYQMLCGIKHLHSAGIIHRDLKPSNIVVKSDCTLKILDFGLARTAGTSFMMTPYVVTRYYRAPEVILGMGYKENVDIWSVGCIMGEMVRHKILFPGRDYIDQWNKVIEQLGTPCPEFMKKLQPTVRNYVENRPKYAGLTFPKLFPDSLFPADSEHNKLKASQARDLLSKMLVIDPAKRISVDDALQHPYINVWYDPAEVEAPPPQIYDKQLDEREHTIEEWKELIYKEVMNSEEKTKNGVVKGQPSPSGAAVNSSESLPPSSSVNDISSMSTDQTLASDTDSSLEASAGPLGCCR
Sequence of Tyrosine-protein kinase Lyn (P07948 whole entry): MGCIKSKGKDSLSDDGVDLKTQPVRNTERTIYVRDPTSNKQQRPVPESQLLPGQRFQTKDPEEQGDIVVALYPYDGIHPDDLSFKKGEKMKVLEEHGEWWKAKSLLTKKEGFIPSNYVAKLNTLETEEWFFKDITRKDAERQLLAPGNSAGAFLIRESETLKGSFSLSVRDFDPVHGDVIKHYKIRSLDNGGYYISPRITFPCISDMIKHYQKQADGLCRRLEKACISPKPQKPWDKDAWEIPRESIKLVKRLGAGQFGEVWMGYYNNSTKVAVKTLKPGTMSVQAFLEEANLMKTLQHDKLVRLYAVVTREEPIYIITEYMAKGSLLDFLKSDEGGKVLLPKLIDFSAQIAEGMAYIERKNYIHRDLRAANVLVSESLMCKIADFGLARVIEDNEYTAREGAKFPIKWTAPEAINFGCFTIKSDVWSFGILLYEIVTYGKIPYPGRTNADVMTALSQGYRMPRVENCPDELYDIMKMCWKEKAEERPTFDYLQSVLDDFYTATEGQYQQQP
Sequence of Receptor-type tyrosine-protein kinase FLT3 (Homo sapiens) (P36888 whole entry): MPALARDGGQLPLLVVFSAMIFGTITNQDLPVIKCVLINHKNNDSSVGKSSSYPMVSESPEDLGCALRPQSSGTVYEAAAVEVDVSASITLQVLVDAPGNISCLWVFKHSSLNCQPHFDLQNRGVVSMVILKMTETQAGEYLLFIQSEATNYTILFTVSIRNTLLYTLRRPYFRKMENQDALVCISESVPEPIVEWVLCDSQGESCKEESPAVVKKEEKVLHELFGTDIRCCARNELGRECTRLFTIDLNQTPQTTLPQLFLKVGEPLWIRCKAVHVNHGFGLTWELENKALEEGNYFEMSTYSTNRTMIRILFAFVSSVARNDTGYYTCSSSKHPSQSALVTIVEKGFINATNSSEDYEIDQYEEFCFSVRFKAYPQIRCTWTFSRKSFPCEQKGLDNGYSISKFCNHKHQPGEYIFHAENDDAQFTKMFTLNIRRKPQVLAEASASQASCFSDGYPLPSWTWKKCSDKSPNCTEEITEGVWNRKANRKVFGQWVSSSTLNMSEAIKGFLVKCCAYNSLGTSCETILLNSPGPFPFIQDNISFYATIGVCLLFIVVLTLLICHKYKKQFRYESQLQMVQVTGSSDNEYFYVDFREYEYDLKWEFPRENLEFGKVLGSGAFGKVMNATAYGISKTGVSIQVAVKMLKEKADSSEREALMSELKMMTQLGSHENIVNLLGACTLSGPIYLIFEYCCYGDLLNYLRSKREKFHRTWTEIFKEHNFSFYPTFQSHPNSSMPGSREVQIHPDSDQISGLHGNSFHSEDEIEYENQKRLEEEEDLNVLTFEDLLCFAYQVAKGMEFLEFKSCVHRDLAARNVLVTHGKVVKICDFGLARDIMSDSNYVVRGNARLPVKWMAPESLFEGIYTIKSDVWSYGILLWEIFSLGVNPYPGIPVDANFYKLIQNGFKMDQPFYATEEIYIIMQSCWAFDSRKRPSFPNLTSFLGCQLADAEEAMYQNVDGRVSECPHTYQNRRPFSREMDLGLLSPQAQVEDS
Sequence of Tyrosine-protein kinase HCK (Homo sapiens) (P08631 2-526 limits assumed): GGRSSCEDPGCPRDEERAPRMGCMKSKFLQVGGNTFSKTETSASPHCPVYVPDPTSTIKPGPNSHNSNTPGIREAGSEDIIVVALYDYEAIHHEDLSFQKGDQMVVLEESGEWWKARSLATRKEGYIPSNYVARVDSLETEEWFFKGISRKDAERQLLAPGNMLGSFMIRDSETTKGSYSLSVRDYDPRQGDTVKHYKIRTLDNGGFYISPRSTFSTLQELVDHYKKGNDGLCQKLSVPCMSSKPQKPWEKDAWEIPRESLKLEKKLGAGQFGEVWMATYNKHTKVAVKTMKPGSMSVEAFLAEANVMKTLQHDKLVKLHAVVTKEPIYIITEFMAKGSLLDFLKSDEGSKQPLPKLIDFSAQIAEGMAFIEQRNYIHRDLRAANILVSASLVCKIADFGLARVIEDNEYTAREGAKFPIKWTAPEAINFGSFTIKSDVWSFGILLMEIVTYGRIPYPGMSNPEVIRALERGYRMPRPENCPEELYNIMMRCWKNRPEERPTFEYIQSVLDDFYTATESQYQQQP
Sequence of Serine/threonine-protein kinase TBK1 (Homo sapiens) (Q9UHD2 whole entry): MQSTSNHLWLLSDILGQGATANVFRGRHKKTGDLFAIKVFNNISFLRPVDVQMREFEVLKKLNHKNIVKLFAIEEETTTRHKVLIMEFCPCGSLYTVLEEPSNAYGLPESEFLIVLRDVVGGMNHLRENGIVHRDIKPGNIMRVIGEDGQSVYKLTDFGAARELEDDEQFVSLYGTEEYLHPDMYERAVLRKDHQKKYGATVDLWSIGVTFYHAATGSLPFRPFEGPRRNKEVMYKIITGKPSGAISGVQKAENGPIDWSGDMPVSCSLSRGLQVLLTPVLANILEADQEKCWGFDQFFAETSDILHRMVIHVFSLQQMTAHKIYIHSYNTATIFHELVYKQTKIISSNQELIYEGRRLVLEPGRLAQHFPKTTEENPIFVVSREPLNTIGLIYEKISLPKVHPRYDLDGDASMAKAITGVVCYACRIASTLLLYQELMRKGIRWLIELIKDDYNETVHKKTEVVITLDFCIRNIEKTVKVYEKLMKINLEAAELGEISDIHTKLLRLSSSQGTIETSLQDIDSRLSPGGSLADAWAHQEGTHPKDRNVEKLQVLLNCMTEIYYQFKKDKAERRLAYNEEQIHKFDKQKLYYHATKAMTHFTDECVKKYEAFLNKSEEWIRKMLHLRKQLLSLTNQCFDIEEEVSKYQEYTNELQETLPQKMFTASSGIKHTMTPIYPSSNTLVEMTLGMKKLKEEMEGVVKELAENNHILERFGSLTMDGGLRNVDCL
Sequence of Glycogen synthase kinase-3 beta (Homo sapiens) (P49841 whole entry, looked up): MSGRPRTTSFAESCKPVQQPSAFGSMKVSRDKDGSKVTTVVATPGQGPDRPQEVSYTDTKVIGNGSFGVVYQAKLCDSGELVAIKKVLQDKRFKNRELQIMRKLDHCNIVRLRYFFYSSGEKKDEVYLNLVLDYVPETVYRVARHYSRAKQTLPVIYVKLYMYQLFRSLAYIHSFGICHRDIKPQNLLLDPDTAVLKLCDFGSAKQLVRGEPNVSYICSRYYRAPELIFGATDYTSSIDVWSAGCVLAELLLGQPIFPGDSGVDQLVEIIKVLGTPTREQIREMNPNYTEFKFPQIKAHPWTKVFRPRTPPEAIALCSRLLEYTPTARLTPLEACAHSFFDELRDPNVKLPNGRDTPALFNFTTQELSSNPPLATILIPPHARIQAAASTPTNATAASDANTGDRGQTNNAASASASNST

## Cc1ccccc1Nc1nc2cc(F)c(N(C)C(=O)/C=C/CN(C)C)cc2n2cncc12
[1]
  inhibition: 13%
[2]
  Tmax: 3 h
[3]
  inhibition: 19%
[4]
  inhibition: -1%
[5]
  inhibition: -5%
[6]
  IC50: 16 nM
[6]; concentration not given here
  inhibition: 109%
[7]
  inhibition: 5%
[8]
  AUC(0-inf): 876 ng·h/mL
[9]
  inhibition: 2%
[10]
  inhibition: 6%
[11]
  inhibition: 8%
[12]
  bioavailability: 34%
[13]
  inhibition: 6%
[14]
  inhibition: 6%
[15]
  inhibition: 8%
[16]
  inhibition: 0%
Mus musculus [17]
  inhibition: Dose-dependent effect
[18]
  inhibition: 54%
Ephrin type-A receptor 8
  IC50: 434 nM
[19]
  inhibition: 4%
[20]
  inhibition: -8%
[21]
  inhibition: 65%
[22]
  inhibition: 11%
[23]
  inhibition: 5%
[24]
  EC50: > 10000 nM
Mus musculus [25]
  Activity: Active
[26]
  inhibition: 1%
[27]
  IC50: 624 nM
[28]
  inhibition: 19%
[29]
  inhibition: 10%
